The list is not random: actives were taken first. Their share in the collection is about 10%.
PMI activator: increases human mannose-6-phosphate isomerase activity; P34949; purified human PMI, coupled resazurin fluorescence, 20 min; stronger effect = higher value; 1 = vehicle control, 0 substrate-free wells; activation factor at 20 µM; 190,000 tested, 0.005% active;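 active = activation factor of 2 or more at 20 µM, relative to plate controls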
Target sequence (P34949 whole entry, looked up): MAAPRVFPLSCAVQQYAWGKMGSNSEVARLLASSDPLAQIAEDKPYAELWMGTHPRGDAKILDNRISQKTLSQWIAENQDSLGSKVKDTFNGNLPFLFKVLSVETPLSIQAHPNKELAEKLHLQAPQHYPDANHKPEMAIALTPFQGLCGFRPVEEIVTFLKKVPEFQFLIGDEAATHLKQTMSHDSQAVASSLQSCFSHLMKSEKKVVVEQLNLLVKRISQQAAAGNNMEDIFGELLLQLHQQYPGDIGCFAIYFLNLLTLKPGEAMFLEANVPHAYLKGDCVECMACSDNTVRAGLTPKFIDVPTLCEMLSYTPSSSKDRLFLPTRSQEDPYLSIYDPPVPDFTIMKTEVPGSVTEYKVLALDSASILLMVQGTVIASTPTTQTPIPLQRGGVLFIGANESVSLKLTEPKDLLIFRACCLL
PMI act hi M6P: PMI (human) activation, high substrate. P34949. coupled PMI enzyme assay, resazurin fluorescence, 20 min; stronger effect = higher value; 1 = untreated enzyme, 0 = substrate-free blank. activation factor at 20 µM. 190,000 tested, 0.34% active. AID 1216;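 active = activation factor of 2 or more at 20 µM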
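test system = human PMI in coupled enzyme assay | medium = HEPES-buffered pH 7.4 with magnesium and detergent | also added = 1.0 mM mannose-6-phosphate substrate with 0.22 mM NADP+ | compound = 20 µM single dose | times = 20 min incubation at room temperature | measured by = resorufin fluorescence (Ex 544/Em 590 nm) from resazurin via diaphorase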
WT yeast gro inh: growth inhibition of WT yeast, mitochondrial fusion screen; mitochondrial fusion phenotypic screen, WT strain; inhibition, % at 10 µM; 190,000 tested, 2.1% active; in the data active = inhibition above about 58%; tested in S. cerevisiae
Diaph act CS: counter-screen for diaphorase-based assays: diaphorase activators and chemical reducers; Diaphorase/resazurin coupled assay, resorufin fluorescence, 16 min; stronger effect = higher value; 1 = vehicle wells, 0 = NADH-free wells; 190,000 tested, 0.005% active; activation factor at 20 µM; AID 1229;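 active = diaphorase activity raised at least twofold by the compound at 20 µM; inactive = activation factor below 2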
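Test system: Clostridium kluyveri diaphorase, purified enzyme. Buffer or medium: 50 mM HEPES pH 7.4 buffer plus MgCl2 and Tween 20. Also added: 0.114 mM NADH and 0.1 mM resazurin, final amounts. Dosing: compound 20 µM once, DMSO 1%. Schedule: 16 min enzyme reaction, ambient temperature. Detection: fluorescence of resorufin, 544 nm excitation, 590 nm emission.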
L major viab: Leishmania major promastigote growth inhibition; Leishmania major promastigotes, resazurin fluorescence viability; inhibition, % at 10 µM; 200,000 tested, 9% active; in the data active = inhibition above about 50%;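 note: promastigotes grown with compound for 44 hours at 28 °C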
* marks the source's active call; other numbers are inactive results; . = not tested or not shown.

SMILES | PMI activator | PMI act hi M6P | WT yeast gro inh | Diaph act CS | L major viab
O=C(c1cnn(-c2ccccc2)c1-n1cccc1)N1CCN(C2CCCCC2)CC1 | 1 | 1 | 11.8 | 0.9 | 75.0*
O=C(c1ccc([N+](=O)[O-])cc1)N1CCN(Cc2ccccc2)CC1 | 1.1 | 1.1 | -1.7 | 1 | 13.1
COc1cc([N+](=O)[O-])cc2sc(NC(=O)c3c(F)cccc3F)nc12 | 1.2 | 0.8 | -18.4 | 1 | -1.2
Cc1nc2ccccc2c(=O)n1NC(=O)c1c(O)c2ccccc2n(C)c1=O | 0.9 | 0.9 | 5.4 | 1 | .
C[C@@H](C(=O)Nc1ccc2ccccc2c1)[C@H]1C[C@]1(C)[C@H](NS(=O)(=O)c1ccccc1)c1ccccc1 | 0.8 | 0.8 | -6.4 | 0.8 | 29.3
CS(=O)(=O)N(CC(=O)Nc1ccc(S(=O)(=O)N2CCCC2)cc1)c1ccccc1 | 0.9 | 0.9 | -2.4 | 0.8 | 6.7
COc1ccc(OCC(O)CNc2ccc(Br)cc2)cc1 (stereo not given) | 0.7 | 0.7 | 27.7 | 0.7 | 1.5
COc1ccc(N2C(=O)C(Cl)=C(Nc3ccccc3OC)C2=O)cc1 | 0.9 | 0.9 | 2.4 | 0.7 | -6.0
COc1ccc(CN2CCN(c3cccc(C)c3C)CC2)cc1OC | 0.9 | 1 | 14.4 | 0.9 | 81.0*
CCc1ccc2c(c1)C(O)(CC(=O)c1cccs1)C(=O)N2 (stereo not given) | 1 | 0.9 | 3.6 | 0.9 | -14.5
CC(=O)Nc1c(O)nc(SCc2ccccc2C#N)[nH]c1=O | 1 | 1 | -26.1 | 0.9 | 18.4
O=C(c1ccc(-c2ccccc2)cc1)C1CCCN(Cc2ccncc2)C1 (stereo not given) | 1 | 1 | 39.7 | 1.1 | 93.4*
CC(=O)C1=C(C)NC(SCC(=O)c2ccc(Cl)cc2)=C(C#N)C1c1ccco1 (stereo not given) | 1.3 | 1.1 | 15.8 | 0.7 | 83.4*
Cc1ccccc1C(=O)Oc1cccc(Nc2ncnc3ccccc23)c1 | . | . | . | . | 56.5*
CCOc1cc(CNCC2CCCN2CC)cc(Cl)c1OC (stereo not given) | 1.1 | 1.1 | 13.0 | 0.9 | 2.4
COc1ccc(CCNc2ccc(N3C(=O)CC(C)C3=O)cc2[N+](=O)[O-])cc1OC (stereo not given) | 1 | 1 | -9.3 | 0.8 | 0.5
CN(C)S(=O)(=O)N1CCCC(C(=O)c2ccc(-c3ccccc3)cc2)C1 (stereo not given) | 1 | 0.9 | -8.7 | 0.9 | -2.2
Cn1c(CN2CCCC2)nc2cc(NC(=O)COc3ccc([N+](=O)[O-])cc3)ccc21 | 0.9 | 0.8 | -5.2 | 1 | 24.0
O=C1C(Cl)=C(Nc2cccc(O)c2)C(=O)N1Cc1ccccc1 | 0.8 | 0.7 | 30.4 | 0.8 | 14.5
COc1ccc(CN=C2NN=C(c3cccc(OC)c3)CS2)cc1 | 1.1 | 1 | 7.4 | 1 | 87.5*
CC(=O)Nc1ccc(Nc2ncnc3c2cnn3-c2cccc(C)c2)cc1 | 0.8 | 0.8 | 20.9 | 0.8 | 75.2*
COc1ccc(C(=O)On2c(-c3ccc(Br)cc3)nc3ccccc3c2=O)cc1 | 0.9 | 1 | 23.8 | 0.8 | -7.7
CCOC(=O)C1(Cc2ccccc2C(F)(F)F)CCN(C(=O)c2cc(C(C)=O)n[nH]2)CC1 | . | . | 6.8 | . | 5.7
Cn1c(SCC(=O)Nc2cccc(F)c2)nc2c([nH]c3ccccc32)c1=O | 1 | 1.1 | 3.4 | 1 | -0.2
[2H]c1c([2H])c([2H])c(-c2nc(N3CCCCCC3)sc2C(=O)c2ccccc2)c([2H])c1[2H] | 0.9 | 1 | 5.4 | 0.8 | 11.6
SMILES | PMI activator | PMI act hi M6P | WT yeast gro inh | Diaph act CS | L major viab
COc1ccc(CCN(Cc2cc3cc(C)cc(C)c3nc2Cl)C(=O)C2CC2)cc1 | 0.9 | 0.8 | 68.0* | 0.8 | -3.6
COc1ccc(CC(=O)Nc2nc3ccc(F)cc3s2)cc1S(=O)(=O)N1CCOCC1 | 0.9 | 0.8 | 0.8 | 0.7 | 90.2*
O=[N+]([O-])c1ccc(Nc2nc(N/N=C\c3ccc4c(c3)OCO4)nc(N3CCCCC3)n2)cc1 | 0.9 | 1.1 | 31.5 | 1 | 99.8*
O=C(NCc1ccccc1)c1cccc(COc2cc(Cl)ccc2Cl)c1 | 0.9 | 0.8 | -12.9 | 0.8 | -1.1
O=C(Nc1ccc2c(c1)OCO2)C1CCN(Cc2cnn(-c3ccccc3)c2-n2cccc2)CC1 | 0.9 | 0.9 | 12.3 | 0.8 | 98.4*
O=C(O)CNC(=O)c1nc(-c2ccccc2)n(-c2ccccc2)n1 | 1 | 1 | -2.5 | 0.9 | -4.2
CCOc1cc(NC(=S)NCCc2ccccc2)c(OCC)cc1NC(C)=O | . | . | -15.5 | . | -9.9
Oc1ccccc1CNc1nc2ccccc2n1CCN1CCCCC1 | 0.8 | 0.8 | 12.2 | 0.9 | 24.1

Screens from PubChem BioAssay.
